According to ChEMBL document CHEMBL1145796, “Neuromuscular blocking activity and therapeutic potential of mixed-tetrahydroisoquinolinium halofumarates and halosuccinates in rhesus monkeys” (2003):

How the values were obtained:
[1] = Time from injection to 95% recovery of the twitch response at the ED95 dose in male Rhesus monkey.; type: functional, Cercopithecidae
Procedure, shortened: (§1)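 Anesthetized, ventilated male rhesus monkeys received sequential iv bolus doses with extensor digitorum twitch recorded. Onset is injection to peak twitch inhibition. Duration is injection to 95% twitch recovery. Values at the ED95 were read from plots of onset or duration vs dose. Means ± SE across animals.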

[2] = Dose required for 41% suppression of the twitch response at the extensor digitorum in male Rhesus monkey; type: functional; conditions: Cercopithecidae
Procedure, shortened: (§2)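 Adult male rhesus monkeys (8–15 kg) under ketamine (5 mg/kg i.m.) and pentobarbital (2–5 mg/kg iv) induction, then N2O 60%/O2 40%/halothane 0.5–1%, ventilated, core temperature 37–38 °C. Twitch of extensor digitorum was recorded after ≥20 min stable baseline. Sequential iv bolus doses from 0.03 to 6.4 mg/kg. Per-animal ED95 came from log-probability regression of dose vs % block. Other lines give the single dose tested with its % block.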

[3] = Time from injection to peak inhibition of twitch response at the ED95 dose in male Rhesus monkey.; type: functional, Cercopithecidae; procedure, shortened: as §1
[4] = Dose required for 93% suppression of the twitch response at the extensor digitorum in male Rhesus monkey; type: functional; conditions: Cercopithecidae; procedure, shortened: as §2
[5] = Selectivity index is changes in heart rate(cv dose) to the suppression of twitch response (ED95) in male Rhesus monkey; type: functional, Cercopithecidae
Procedure, shortened: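 Same anesthetized male rhesus preparation, with blood pressure, heart rate and EKG recorded alongside twitch during sequential iv doses up to 6.4 mg/kg. Cardiovascular threshold dose is the dose giving ≥10% change in heart rate or mean arterial pressure. Index = mean threshold dose / mean ED95 (extensor digitorum).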

[6] = Dose required for 80% suppression of the twitch response at the extensor digitorum in male Rhesus monkey; type: functional; conditions: Cercopithecidae; procedure, shortened: as §2
[7] = Dose required for 95% suppression of the twitch response at the extensor digitorum in male Rhesus monkey.; type: functional, Cercopithecidae; conditions: Cercopithecidae; read-out: ED95; procedure, shortened: as §2
[8] = Time from injection to peak inhibition of twitch response at a dose of 0.2 mg/kg in male Rhesus monkey was evaluated; type: functional, Cercopithecidae
Procedure, shortened: (§3)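 Single iv bolus of 0.2 or 0.4 mg/kg in anesthetized, ventilated male rhesus monkeys, with extensor digitorum twitch recorded. Onset taken from injection to peak twitch inhibition at the given dose. Means ± SE, N = number of animals.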

[9] = Time from injection to peak inhibition of twitch response at a dose of 0.4 mg/kg in male Rhesus monkey was evaluated; type: functional, Cercopithecidae; procedure, shortened: as §3
[10] = Time from injection to 95% recovery of twitch response at a dose of 0.2 mg/kg in male Rhesus monkey was evaluated
[11] = Time from injection to 95% recovery of twitch response at a dose of 0.4 mg/kg in male Rhesus monkey was evaluated
[12] = Dose required for 91% suppression of the twitch response at the extensor digitorum in male Rhesus monkey; type: functional; conditions: Cercopithecidae; procedure, shortened: as §2
[13] = Dose required for 100% suppression of the twitch response at the extensor digitorum in male Rhesus monkey; type: functional; conditions: Cercopithecidae; procedure, shortened: as §2

Structure (SMILES): COc1cc2c(cc1OC)[C@H](c1cc(OC)c(OC)c(OC)c1)[N@@+](C)(CCCOC(=O)/C(Cl)=C/C(=O)OCCC[N@+]1(C)CCc3cc(OC)c(OC)c(OC)c3[C@H]1Cc1cc(OC)c(OC)c(OC)c1)CC2.COc1cc2c(cc1OC)[C@H](c1cc(OC)c(OC)c(OC)c1)[N@@+](C)(CCCOC(=O)/C=C(\Cl)C(=O)OCCC[N@+]1(C)CCc3cc(OC)c(OC)c(OC)c3[C@H]1Cc1cc(OC)c(OC)c(OC)c1)CC2.[Cl-].[Cl-].[Cl-].[Cl-]
- Duration [1]: 6.5 min
- ED95 [2]: 0.05 mg/kg
- Onset [3]: 145 s

Structure (SMILES): COc1cc(C2c3c(cc(OC)c(OC)c3OC)CC[N@@+]2(C)CCCOC(=O)/C(Cl)=C/C(=O)OCCC[N@+]2(C)CCc3cc(OC)c(OC)c(OC)c3[C@H]2c2cc(OC)c(OC)c(OC)c2)cc(OC)c1OC.[Cl-].[Cl-] (some centres undefined)
- Duration [1]: 3.6 min
- ED95 [4]: 2 mg/kg
- Onset [3]: 45 s
- Selectivity index [5]: 1

Structure (SMILES): COc1cc2c(cc1OC)[C@H](c1cc(OC)c(OC)c(OC)c1)[N@@+](C)(CCCOC(=O)CCCCCC(=O)OCCC[N@+]1(C)CCc3cc(OC)c(OC)cc3[C@H]1Cc1cc(OC)c(OC)c(OC)c1)CC2.[Cl-].[Cl-]
- Duration [1]: 7.1 min
- ED95 [6]: 0.2 mg/kg
- Onset [3]: 40 s

Structure (SMILES): COc1cc2c(cc1OC)[C@@H](c1cc(OC)c(OC)c(OC)c1)[N@+](C)(CCCOC(=O)CCCCCCC(=O)OCCC[N@+]1(C)CCc3cc(OC)c(OC)cc3[C@H]1Cc1cc(OC)c(OC)c(OC)c1)CC2.[Cl-].[Cl-]
- Duration [1]: 8.6 min
- ED95 [7]: 0.103 mg/kg
- Onset [8]: 50 s
- Onset [9]: 25 s
- Onset [3]: 75 s
- Selectivity index [5]: 47
- Duration [10]: 14.6 min
- Duration [11]: 16.9 min

Structure (SMILES): COc1cc2c(cc1OC)[C@H](c1cc(OC)c(OC)c(OC)c1)[N@@+](C)(CCCOC(=O)/C=C(\Cl)C(=O)OCCC[N@+]1(C)CCc3cc(OC)c(OC)c(OC)c3[C@H]1Cc1cc(OC)c(OC)c(OC)c1)CC2.[Cl-].[Cl-]
- Duration [1]: 13.3 min
- ED95 [12]: 0.05 mg/kg
- Onset [3]: 160 s

Structure (SMILES): COc1cc2c(cc1OC)[C@H](c1cc(OC)c(OC)c(OC)c1)[N@@+](C)(CCCOC(=O)C[C@H](F)C(=O)OCCC[N@+]1(C)CCc3cc(OC)c(OC)cc3[C@H]1Cc1cc(OC)c(OC)c(OC)c1)CC2.[Cl-].[Cl-]
- Duration [1]: 35 min
- ED95 [13]: 0.05 mg/kg
- Onset [3]: 80 s
